Reference: ChEMBL document CHEMBL2062401, “New pyrimido[5,4-e]pyrrolo[1,2-c]pyrimidines: synthesis, 2D-QSAR, anti-inflammatory, analgesic and ulcerogenicity studies” (Eur J Med Chem, 2012)

Key:
Rattus norvegicus [1] = assay: Antiinflammatory activity in Wistar albino rat assessed as inhibition of carrageenan-induced paw edema at 0.029 mmol/kg, po dosed 1 hr before carrageenan challenge measured 1 hr post carrageenan-induced inflammation; type: functional
Summary of the method: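 Wistar albino rats of both sexes, 120–150 g, six per group, food withdrawn the day before. Given orally 0.029 mmol/kg in saline with a few drops of Tween 80, by stomach tube, 1 h before subplantar s.c. carrageenan (0.1 ml of 1%) into the right hind paw. Paw thickness measured at 1, 2, 3 and 4 h against baseline. % inhibition = 100 × (1 − Vt/Vc).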

Rattus norvegicus [2] = assay: Gastrointestinal toxicity in Wistar albino rat assessed as incidence of stomach ulceration at 0.029 mmol/kg, po; type: organism-based; settings: in vivo
Summary of the method: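 Rats given single oral dose suspended in saline with few drops Tween 80 (groups of 6); killed under deep ether anaesthesia 5 h after treatment; stomach opened along greater curvature and examined for lesions or bleeding; ulceration expressed as number of rats affected per group.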

Mus musculus [3] = assay: Analgesic activity in Swiss albino mouse assessed as inhibition of acetic acid-induced writhing at 0.029 mmol/kg. po dosed 1 hr before acetic acid challenge and measured during 30 mins post acetic acid challenge; type: functional
Summary of the method: (§1)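 Swiss albino mice of either sex, 18–22 g, six per group. Oral suspension at 0.029 mmol/kg given 1 h before 0.3 ml of 1% acetic acid i.p. Contractions counted for 30 min, starting 5 min after injection. % protection = (n − n')/n × 100 against control writhing. Potency% = % inhibition of test / % inhibition of indomethacin × 100. Mean ± SEM, ANOVA with post hoc test.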

Mus musculus [4] = assay: Analgesic activity in Swiss albino mouse assessed as inhibition of acetic acid-induced writhing at 0.029 mmol/kg. po dosed 1 hr before acetic acid challenge and measured during 30 mins post acetic acid challenge relative to indomethacin; type: functional; settings: read-out: INH; summary of the method: as §1
[5] = Lipophilicity, log P of the compound; type: physicochemical; settings: octanol/water
Rattus norvegicus [6] = assay: Antiinflammatory activity in Wistar albino rat assessed as inhibition of carrageenan-induced paw edema at 0.029 mmol/kg, po dosed 1 hr before carrageenan challenge measured 2 hrs post carrageenan-induced inflammation
Rattus norvegicus [7] = assay: Antiinflammatory activity in Wistar albino rat assessed as inhibition of carrageenan-induced paw edema at 0.029 mmol/kg, po dosed 1 hr before carrageenan challenge measured 3 hrs post carrageenan-induced inflammation
Rattus norvegicus [8] = assay: Antiinflammatory activity in Wistar albino rat assessed as inhibition of carrageenan-induced paw edema at 0.029 mmol/kg, po dosed 1 hr before carrageenan challenge measured 4 hrs post carrageenan-induced inflammation

| Structure (SMILES) | inhibition in vivo at 29 µmol/kg (Rattus norvegicus [1]) [%] | Activity (Rattus norvegicus [2]) | inhibition in vivo at 29 µmol/kg (Mus musculus [3]) [%] | writhing inhibition relative to indomethacin (potency %) at 29 µmol/kg (Mus musculus [4]) [%] | logP [5] | inhibition in vivo at 29 µmol/kg (Rattus norvegicus [6]) [%] | inhibition in vivo at 29 µmol/kg (Rattus norvegicus [7]) [%] | inhibition in vivo at 29 µmol/kg (Rattus norvegicus [8]) [%] |
| --- | --- | --- | --- | --- | --- | --- | --- | --- |
| O=C(O)c1nc2c(c(=O)[nH]1)C1CCCN1C(=O)N2c1ccccc1 (centres undefined) | 68 | Toxic | 64.7 | 97.8 | 0.661 | 56 | 66 | 72 |
| O=C(N/N=C/c1ccc(Cl)cc1)c1nc2c(c(=O)[nH]1)C1CCCN1C(=O)N2c1ccccc1 (centres undefined) | 54 | Non-toxic | 34.8 | 52.7 | 3.36 | 32 | 44 | 38 |
| C/C(=N\NC(=O)c1nc2c(c(=O)[nH]1)C1CCCN1C(=O)N2c1ccccc1)c1ccc(Cl)cc1 (centres undefined) | 43 | Toxic | 62.1 | 94 | 3.29 | 50 | 51 | 57 |
| CCO/C=N/NC(=O)c1nc2c(c(=O)[nH]1)C1CCCN1C(=O)N2c1ccccc1 (centres undefined) | 47 | Non-toxic | 24.9 | 37.7 | 1.44 | 55 | 64 | 55 |
| O=C(NN=C(c1ccccc1)c1ccccc1)c1nc2c(c(=O)[nH]1)C1CCCN1C(=O)N2c1ccccc1 (centres undefined) | 44 | Non-toxic | 81.9 | 124 | 5.52 | 51 | 51 | 53 |
| O=C1CC(O)=NN1C(=O)c1nc2c(c(=O)[nH]1)C1CCCN1C(=O)N2c1ccccc1 (centres undefined) | 68 | Non-toxic | 61.9 | 93.6 | 0.693 | 44 | 49 | 65 |
| C/C(=N\NC(=O)c1nc2c(c(=O)[nH]1)C1CCCN1C(=O)N2c1ccccc1)c1ccccc1 (centres undefined) | 61 | Toxic | 67.5 | 102 | 3.28 | 44 | 53 | 61 |
| Nc1cc(=O)[nH]n1C(=O)c1nc2c(c(=O)[nH]1)C1CCCN1C(=O)N2c1ccccc1 (centres undefined) | 50 | Non-toxic | 70.3 | 106 | 0.517 | 20 | 45 | 50 |
| O=C(N/N=C/c1ccccc1O)c1nc2c(c(=O)[nH]1)C1CCCN1C(=O)N2c1ccccc1 (centres undefined) | 53 | Toxic | 68.9 | 104 | 2.46 | 34 | 46 | 47 |
| CC(C)=NNC(=O)c1nc2c(c(=O)[nH]1)C1CCCN1C(=O)N2c1ccccc1 (centres undefined) | 26 | Non-toxic | 58.8 | 89 |  | 23 | 35 | 36 |
